Assay results published in ChEMBL document CHEMBL4665790, “Photohormones Enable Optical Control of the Peroxisome Proliferator-Activated Receptor γ (PPARγ)” (J Med Chem, 2020).
The source made the active and inactive calls. The rule behind the calls is not given here.

Tests used:
[1] = target: T1, Peroxisome proliferator-activated receptor gamma (Homo sapiens, UniProt P37231); experiment: Agonist activity at PPARgamma (unknown origin) expressed in HEK293T cells incubated for 14 to 16 hrs under irradiation by hybrid Gal4 reporter gene assay; format: cell-based
T1 sequence (P37231 whole entry): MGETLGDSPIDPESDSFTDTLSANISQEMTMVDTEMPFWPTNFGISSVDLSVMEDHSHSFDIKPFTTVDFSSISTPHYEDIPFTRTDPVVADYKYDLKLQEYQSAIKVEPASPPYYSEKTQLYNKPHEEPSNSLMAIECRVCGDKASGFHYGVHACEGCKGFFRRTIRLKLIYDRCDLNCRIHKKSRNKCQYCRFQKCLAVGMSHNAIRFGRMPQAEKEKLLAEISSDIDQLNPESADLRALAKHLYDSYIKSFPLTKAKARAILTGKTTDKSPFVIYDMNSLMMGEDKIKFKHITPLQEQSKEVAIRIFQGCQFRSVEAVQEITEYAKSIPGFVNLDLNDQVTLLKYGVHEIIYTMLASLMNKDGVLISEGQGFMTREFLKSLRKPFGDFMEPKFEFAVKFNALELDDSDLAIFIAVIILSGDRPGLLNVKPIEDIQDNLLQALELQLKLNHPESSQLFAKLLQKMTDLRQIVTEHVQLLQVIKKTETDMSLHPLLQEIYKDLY

[2] = target: T1, Peroxisome proliferator-activated receptor gamma; experiment: Agonist activity at PPARy in human HepG2 cells transfected with human PPRE incubated for 14 to 16 hrs using pre-irradiated compound by firefly luciferase reporter gene assay; format: cell-based
Outline: (§1)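 HepG2 cells on collagen-coated wells, transfected (Lipofectamine 3000) with PPRE1-pGL3 (human full-length PPRE driving firefly luciferase) plus pRL-SV40; endogenous PPARγ/RXR, no overexpression. Compound in Opti-MEM, 0.1% DMSO, 14–16 h; cis state held by 75 ms 370 nm pulses every 15 s. Firefly/Renilla normalised, fold activation over DMSO control; rosiglitazone reference.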

[3] = target: T1, Peroxisome proliferator-activated receptor gamma; experiment: (§2) Binding affinity to recombinant PPARy LBD (unknown origin) expressed in Escherichia coli BL21 DE3 using pre-irradiated compound by ITC assay
Outline: (§3)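 ITC at 25 °C: 300 µM compound, pre-irradiated 5 min at 365 nm, titrated into 64 µM His-tag-cleaved PPARγ LBD (aa 234–505, E. coli BL21 DE3 with GroEL/ES, IMAC plus gel filtration) in 25 mM HEPES pH 7.5, 150 mM KF, 5 mM DTT, 10% glycerol, 1% DMSO. 31 injections (1.0 then 2.5 µL), 300 s apart, 75 rpm; buffer control.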

[4] = target: T2, Peroxisome proliferator-activated receptor gamma (Homo sapiens) (UniProt P37231); experiment: Agonist activity at PPARy in human HepG2 cells transfected with human PPRE incubated for 14 to 16 hrs using pre-irradiated compound by firefly luciferase reporter gene assay relative to control; format: cell-based; conditions: filed as agonist, time hrs 14-16; outline: as §1
T2 sequence (whole entry): T1 sequence (P37231 whole entry)

[5] = target: T3, Peroxisome proliferator-activated receptor alpha (Homo sapiens) (UniProt Q07869); experiment: Agonist activity at PPARalpha (unknown origin) expressed in HEK293T cells at 10 uM incubated for 14 to 16 hrs under irradiation by hybrid Gal4 reporter gene assay; format: cell-based; conditions: time hrs 14-16
T3 sequence (whole entry): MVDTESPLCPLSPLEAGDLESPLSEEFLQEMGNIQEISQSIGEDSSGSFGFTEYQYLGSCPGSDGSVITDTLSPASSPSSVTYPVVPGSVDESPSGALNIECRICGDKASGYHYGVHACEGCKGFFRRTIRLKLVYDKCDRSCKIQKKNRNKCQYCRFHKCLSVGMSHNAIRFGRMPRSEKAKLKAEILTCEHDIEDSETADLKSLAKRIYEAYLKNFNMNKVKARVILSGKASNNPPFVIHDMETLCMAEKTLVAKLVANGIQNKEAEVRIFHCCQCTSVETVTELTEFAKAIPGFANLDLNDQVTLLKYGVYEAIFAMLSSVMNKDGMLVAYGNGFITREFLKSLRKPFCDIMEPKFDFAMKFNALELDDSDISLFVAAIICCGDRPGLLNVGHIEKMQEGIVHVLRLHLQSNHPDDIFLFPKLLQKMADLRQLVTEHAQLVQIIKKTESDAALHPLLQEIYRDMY
Outline: (§4)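 HEK293T cells transfected (Lipofectamine LTX) with Gal4 fusion of human PPARα or PPARδ hinge region + LBD, pFR-Luc reporter and pRL-SV40; compound added in Opti-MEM with 0.1% DMSO 5 h post-transfection, 14–16 h incubation. Dual-Glo luciferase; firefly/Renilla ratio gives RLU, fold activation vs DMSO control. Duplicates, ≥2 independent repeats.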

[6] = target: T4, Peroxisome proliferator-activated receptor delta (Homo sapiens) (UniProt Q03181); experiment: Agonist activity at PPARdelta (unknown origin) expressed in HEK293T cells at 10 uM incubated for 14 to 16 hrs under irradiation by hybrid Gal4 reporter gene assay; format: cell-based; conditions: time hrs 14-16; outline: as §4
T4 sequence (whole entry): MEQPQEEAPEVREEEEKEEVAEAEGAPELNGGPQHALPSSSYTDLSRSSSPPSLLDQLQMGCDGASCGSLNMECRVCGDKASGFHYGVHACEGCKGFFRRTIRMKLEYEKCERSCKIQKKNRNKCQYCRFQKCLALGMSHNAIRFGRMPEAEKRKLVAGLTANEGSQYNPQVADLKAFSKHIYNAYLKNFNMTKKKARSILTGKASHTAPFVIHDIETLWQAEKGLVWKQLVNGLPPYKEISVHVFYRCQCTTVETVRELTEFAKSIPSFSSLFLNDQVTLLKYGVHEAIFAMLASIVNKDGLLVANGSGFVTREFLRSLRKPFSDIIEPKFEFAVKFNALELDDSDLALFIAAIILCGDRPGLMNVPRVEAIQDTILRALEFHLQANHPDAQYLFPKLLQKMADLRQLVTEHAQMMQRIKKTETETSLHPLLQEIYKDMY

[7] = target: T2, Peroxisome proliferator-activated receptor gamma (Homo sapiens); experiment: Agonist activity at PPARgamma (unknown origin) expressed in HEK293T cells at 10 uM incubated for 14 to 16 hrs under irradiation by hybrid Gal4 reporter gene assay; format: cell-based; conditions: time hrs 14-16
Outline: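 Gal4 hybrid reporter: HEK293T cells transiently co-transfected with Gal4–human PPARγ hinge+LBD fusion, Gal4-responsive firefly luciferase reporter and Renilla normalisation plasmid. Compound added 5 h post-transfection in Opti-MEM, 0.1% DMSO final; 14–16 h incubation. Dual-Glo read-out, firefly/Renilla ratio, fold over DMSO control. Technical duplicates, at least two independent repeats.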

[8] = target: T2, Peroxisome proliferator-activated receptor gamma (Homo sapiens); experiment: Agonist activity at PPARy in human HepG2 cells transfected with human PPRE at 10 uM incubated for 14 to 16 hrs using pre-irradiated compound by firefly luciferase reporter gene assay; format: cell-based; conditions: filed as agonist, time hrs 14-16; outline: as §1
[9] = target: T2, Peroxisome proliferator-activated receptor gamma (Homo sapiens); experiment: as §2; outline: as §3

| SMILES | EC50 [1] [µM] | Activity [6] | other results |
| --- | --- | --- | --- |
| O=C1NC(=O)C(Cc2ccc(/N=N\c3ccc(C(F)(F)F)cc3)cc2)S1 (centres undefined) | 6.5 | – | – |
| Cc1ccccc1-c1ccc(/N=N\c2ccc(CC3SC(=O)NC3=O)cc2)cc1 (centres undefined) | 6.4 | – | EC50 [2]: 900 nM; Kd [3]: 9.3 µM; fold change (FC) [4]: 2.4 |
| O=C1NC(=O)C(Cc2ccc(/N=N\c3ccccc3)cc2)S1 (centres undefined) | 6.3 | – | – |
| O=C(c1ccccc1)c1ccccc1N[C@@H](Cc1ccc(/N=N/c2ccccc2)cc1)C(=O)O | – | inactive | Activity [5]: inactive |
| O=C1NC(=S)NC(=O)C1=Cc1ccc(/N=N/c2ccccc2)cc1 | – | inactive | Activity [5]: inactive; Activity [7]: inactive |
| O=C1NC(=O)C(Cc2ccc(/N=N/c3ccc(C(F)(F)F)cc3)cc2)S1 (centres undefined) | 2.2 | – | – |
| O=C1NC(=O)C(Cc2ccc(/N=N\c3ccc(Cl)cc3)cc2)S1 (centres undefined) | 7 | – | – |
| Cc1ccccc1-c1ccc(/N=N/c2ccc(CC3SC(=O)NC3=O)cc2)cc1 (centres undefined) | 2.8 | – | Activity [8]: Active; Activity [9]: inactive |
| O=C1NC(=O)C(Cc2ccc(/N=N/c3ccc(Cl)cc3)cc2)S1 (centres undefined) | 2.9 | – | – |
| O=C1NC(=O)C(Cc2ccc(/N=N/c3ccccc3)cc2)S1 (centres undefined) | 2.2 | inactive | – |
